Experimental data pooled from the literature.
Lines come from different studies, so protocols differ.
Effect on: cell growth or viability

SMILES | cell line | technique | time | CC50 [µM]
O=c1[nH]c2cc(-c3ccc(Cl)cc3)ccc2c(=O)n1O | HFF | MTS | 7 days | > 50
CC1CCCN(S(=O)(=O)c2nc(-c3ccc(Br)cc3)oc2-c2ccc(Cl)cc2)C1 (stereo not drawn) | HFF | ATP luminescence |  | 41.9
NCCCCNC(=O)CN1C(=O)Cc2c([nH]c3ccc(Br)cc23)-c2ccc(Cl)cc21 | J774 | WST-1 | 24 h | ≥ 100
Nc1nc2c(ncn2COCCO)c(=O)[nH]1 | HFF | ATP luminescence | 14 days | > 150
NCCNC(=O)CN1C(=O)Cc2c([nH]c3ccc(Br)cc23)-c2ccc(Cl)cc21 | J774 | WST-1 | 24 h | ≥ 100
O=S(=O)(c1ccc(Cl)cc1)c1nc(-c2ccccc2)oc1S(=O)(=O)c1ccc(Cl)cc1 | HFF | ATP luminescence |  | 86.2
O=C1c2ccccc2C(c2ccccc2F)C(=O)N1O (stereo not drawn) | HFF | MTS | 7 days | 26
C[C@H]1[C@@H](O)O[C@@H]2O[C@@]3(C)CC[C@H]4[C@H](C)CC[C@@H]1[C@@]24OO3 | J774 | ATP luminescence | 72 h | 51.3
O=c1[nH]c2cc(-c3ccccc3)sc2c(=O)n1O | HFF | MTS | 7 days | > 50
Nc1nc(O)c2ncn(COC(CO)CO)c2n1 | HFF | ATP luminescence |  | > 150
O=c1[nH]c2sc3c(c2c(=O)n1O)CCN(Cc1ccccc1)C3 | HFF | MTS | 7 days | > 50
CNC(=O)CN1C(=O)Cc2c([nH]c3ccc(Br)cc23)-c2ccc(Cl)cc21 | J774 | WST-1 | 24 h | ≤ 100
